Assays:
[1] = target: T1, GABA-A receptor; alpha-5/beta-3/gamma-2 (Homo sapiens, UniProt P18507+P28472+P31644); experiment: Displacement of [3H]Ro-151788 from recombinant human GABA-Aalpha5 receptor plus beta3gamma2; assay type: protein-complex assay
T1 sequence (P18507 whole entry): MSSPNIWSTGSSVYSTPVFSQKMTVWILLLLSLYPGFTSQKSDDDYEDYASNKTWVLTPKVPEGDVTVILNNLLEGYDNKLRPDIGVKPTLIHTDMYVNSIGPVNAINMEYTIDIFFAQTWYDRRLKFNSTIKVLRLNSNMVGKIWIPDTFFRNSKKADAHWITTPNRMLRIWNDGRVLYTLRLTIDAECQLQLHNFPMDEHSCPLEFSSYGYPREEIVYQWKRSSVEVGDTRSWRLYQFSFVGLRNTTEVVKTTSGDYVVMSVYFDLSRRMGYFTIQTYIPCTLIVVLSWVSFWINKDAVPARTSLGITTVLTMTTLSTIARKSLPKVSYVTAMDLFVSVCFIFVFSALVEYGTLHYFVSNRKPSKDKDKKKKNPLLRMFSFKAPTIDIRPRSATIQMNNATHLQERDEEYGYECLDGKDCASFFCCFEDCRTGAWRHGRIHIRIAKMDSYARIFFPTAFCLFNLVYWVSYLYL
T1 sequence (P28472 whole entry): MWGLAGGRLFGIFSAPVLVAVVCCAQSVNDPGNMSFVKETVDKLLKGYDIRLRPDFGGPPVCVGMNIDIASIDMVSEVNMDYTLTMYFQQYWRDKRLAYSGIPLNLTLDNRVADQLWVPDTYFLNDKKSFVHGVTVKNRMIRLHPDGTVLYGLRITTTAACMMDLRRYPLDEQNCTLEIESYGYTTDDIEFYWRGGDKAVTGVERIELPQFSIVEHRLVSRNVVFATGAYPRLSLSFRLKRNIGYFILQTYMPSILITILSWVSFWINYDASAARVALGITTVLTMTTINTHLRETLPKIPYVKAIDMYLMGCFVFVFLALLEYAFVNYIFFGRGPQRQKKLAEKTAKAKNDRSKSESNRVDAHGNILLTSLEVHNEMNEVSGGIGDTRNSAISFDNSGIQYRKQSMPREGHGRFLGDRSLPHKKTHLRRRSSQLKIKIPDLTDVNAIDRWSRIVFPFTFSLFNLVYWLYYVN
T1 sequence (P31644 whole entry): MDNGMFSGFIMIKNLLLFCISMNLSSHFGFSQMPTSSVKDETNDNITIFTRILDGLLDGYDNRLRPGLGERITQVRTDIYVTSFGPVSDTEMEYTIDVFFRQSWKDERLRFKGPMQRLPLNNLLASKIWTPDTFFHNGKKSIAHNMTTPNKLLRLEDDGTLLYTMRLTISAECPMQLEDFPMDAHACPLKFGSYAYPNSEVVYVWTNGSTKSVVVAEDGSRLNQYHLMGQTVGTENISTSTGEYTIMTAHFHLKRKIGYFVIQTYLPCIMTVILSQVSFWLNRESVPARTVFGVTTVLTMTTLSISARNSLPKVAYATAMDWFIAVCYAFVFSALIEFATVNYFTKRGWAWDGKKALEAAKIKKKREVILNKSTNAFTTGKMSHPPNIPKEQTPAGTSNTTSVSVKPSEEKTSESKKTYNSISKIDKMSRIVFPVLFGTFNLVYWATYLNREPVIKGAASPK
Method in brief: (§1)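 Benzodiazepine-site binding on stably transfected αxβ3γ2 receptors (x = 1, 2, 3 or 5). Inhibition curves run with [3H]Ro15-1788 at roughly twice its Kd. Ki derived by Cheng-Prusoff equation. Mean of three to six determinations.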

[2] = target: GABA-A receptor; alpha-3/beta-3/gamma-2 (Homo sapiens) (UniProt P18507+P28472+P34903); experiment: Efficacy against recombinant human GABA-Aalpha3 plus beta-3-gamma-2 expressed in L(tk-) cells by whole cell patch clamp method relative to chlordiazepoxide; assay type: functional, cell-based
Method in brief: (§2)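 Whole-cell patch clamp on αxβ3γ2 receptors stably expressed in L(tk-) cells, measuring the effect on current evoked by an EC20-equivalent of GABA. Reported relative to full agonist chlordiazepoxide (=1.0), or as direct percent modulation of the EC20 control, with inverse agonism given as percent. Mean of at least four independent experiments.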

[3] = Stability in rat assessed as liver microsomal turnover; assay type: ADME, Microsome; settings: liver microsomes, read-out: Stability
Method in brief: (§3)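 Test compound at 1 µM, with diazepam as control, incubated 0.25 h with pooled liver microsomes at 0.5 mg/mL protein. Compound remaining quantified by LC/MS/MS. Turnover is the mean of three determinations.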

[4] = Stability in dog assessed as liver microsomal turnover; assay type: ADME, Canis lupus familiaris; settings: liver microsomes, read-out: Stability; method in brief: as §3
[5] = target: T2, GABA-A receptor; alpha-3/beta-3/gamma-2 (Homo sapiens, UniProt P18507+P28472+P34903); experiment: Displacement of [3H]Ro-151788 from recombinant human GABA-Aalpha3 receptor plus beta3gamma2; assay type: protein-complex assay; method in brief: as §1
T2 sequence (P18507 whole entry): T1 sequence (P18507 whole entry)
T2 sequence (P28472 whole entry): T1 sequence (P28472 whole entry)
T2 sequence (P34903 whole entry): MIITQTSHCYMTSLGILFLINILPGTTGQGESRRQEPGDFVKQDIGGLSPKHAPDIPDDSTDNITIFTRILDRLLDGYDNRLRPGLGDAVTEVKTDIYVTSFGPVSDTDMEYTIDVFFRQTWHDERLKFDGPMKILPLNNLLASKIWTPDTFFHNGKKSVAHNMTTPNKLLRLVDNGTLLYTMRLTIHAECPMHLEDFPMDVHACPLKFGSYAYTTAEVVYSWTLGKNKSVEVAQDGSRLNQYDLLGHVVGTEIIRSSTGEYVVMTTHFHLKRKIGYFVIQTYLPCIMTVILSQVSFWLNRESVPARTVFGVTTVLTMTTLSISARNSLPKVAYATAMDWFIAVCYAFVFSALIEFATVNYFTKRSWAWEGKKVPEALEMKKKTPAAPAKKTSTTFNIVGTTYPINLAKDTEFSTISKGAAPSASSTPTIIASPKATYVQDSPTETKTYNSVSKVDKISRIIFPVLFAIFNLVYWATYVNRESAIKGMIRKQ

[6] = target: T3, GABA-A receptor; alpha-1/beta-3/gamma-2 (Homo sapiens) (UniProt P14867+P18507+P28472); experiment: Efficacy against recombinant human GABA-Aalpha1 plus beta-3-gamma-2 expressed in L(tk-) cells by whole cell patch clamp method relative to chlordiazepoxide; assay type: functional, cell-based; method in brief: as §2
[7] = target: GABA-A receptor; alpha-2/beta-3/gamma-2 (Homo sapiens) (UniProt P18507+P28472+P47869); experiment: Efficacy against recombinant human GABA-Aalpha2 plus beta-3-gamma-2 expressed in L(tk-) cells by whole cell patch clamp method relative to chlordiazepoxide; assay type: functional, cell-based; method in brief: as §2
[8] = Half life in rat; assay type: ADME, organism-based; settings: in vivo
Method in brief: (§4)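 Pharmacokinetics from six animals per species: three dosed iv and three dosed po.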

[9] = target: T3, GABA-A receptor; alpha-1/beta-3/gamma-2 (Homo sapiens); experiment: Efficacy against recombinant human GABA-Aalpha1 plus beta-3-gamma-2 expressed in L(tk-) cells by whole cell patch clamp method; assay type: functional, cell-based; method in brief: as §2
[10] = target: T4, GABA-A receptor; alpha-5/beta-3/gamma-2 (Homo sapiens) (UniProt P18507+P28472+P31644); experiment: Efficacy against recombinant human GABA-Aalpha5 plus beta-3-gamma-2 expressed in L(tk-) cells by whole cell patch clamp method; assay type: functional, cell-based; method in brief: as §2
[11] = Plasma clearance in rat; assay type: ADME, organism-based; method in brief: as §4
[12] = Oral bioavailability in rat; assay type: ADME, organism-based; settings: in vivo; method in brief: as §4
[13] = target: GABA-A receptor; anion channel (Rattus norvegicus) (UniProt O09028+P15431+P18506+P18508+P19969+P20236+P23574+P23576+P28471+P28473+P30191+P62813+P63079+P63138+Q91ZM7+Q9ES14); experiment: Receptor occupancy in vivo by displacement of [3H]Ro 15-1788 binding from GABA-A receptor in rat, po; assay type: functional, organism-based
Method in brief: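 Rat in vivo occupancy measured by [3H]Ro 15-1788 binding after oral dosing. Rats taken as a subgroup after the plus-maze trial, i.e. 30 min post-dose or later. ED50 derived from dose-dependent occupancy. Mean ± SEM, n = 5-10/group.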

[14] = target: T5, GABA-A receptor; alpha-1/beta-3/gamma-2 (Homo sapiens, UniProt P14867+P18507+P28472); experiment: Displacement of [3H]Ro-151788 from recombinant human GABA-Aalpha1 receptor plus beta3gamma2; assay type: protein-complex assay; method in brief: as §1
T5 sequence (P14867 whole entry): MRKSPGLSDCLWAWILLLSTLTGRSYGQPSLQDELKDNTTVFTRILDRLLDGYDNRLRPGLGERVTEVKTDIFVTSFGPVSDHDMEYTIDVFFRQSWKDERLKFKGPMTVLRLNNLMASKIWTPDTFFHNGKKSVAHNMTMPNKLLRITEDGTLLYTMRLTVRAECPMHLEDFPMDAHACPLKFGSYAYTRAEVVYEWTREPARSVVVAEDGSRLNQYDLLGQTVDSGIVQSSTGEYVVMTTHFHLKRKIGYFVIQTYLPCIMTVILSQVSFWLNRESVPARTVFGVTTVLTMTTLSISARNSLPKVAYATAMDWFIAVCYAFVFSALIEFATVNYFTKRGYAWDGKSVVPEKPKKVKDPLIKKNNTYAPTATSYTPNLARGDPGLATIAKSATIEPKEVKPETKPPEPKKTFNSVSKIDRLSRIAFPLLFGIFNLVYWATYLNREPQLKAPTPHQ
T5 sequence (P18507 whole entry): T1 sequence (P18507 whole entry)
T5 sequence (P28472 whole entry): T1 sequence (P28472 whole entry)

[15] = Stability in human assessed as liver microsomal turnover; assay type: ADME, Microsome; settings: liver microsomes, read-out: Stability; method in brief: as §3
[16] = target: T4, GABA-A receptor; alpha-5/beta-3/gamma-2 (Homo sapiens); experiment: Efficacy against recombinant human GABA-Aalpha5 plus beta-3-gamma-2 expressed in L(tk-) cells by whole cell patch clamp method relative to chlordiazepoxide; assay type: functional, cell-based; method in brief: as §2

Compound	Ki [1]	Efficacy [2]	metabolised [3]	metabolised [4]	Ki [5]	Efficacy [6]	Efficacy [7]	half-life [8]	Efficacy [9]	Efficacy [10]	clearance [11]	bioavailability [12]	Occ50 [13]	Ki [14]	metabolised [15]	Activity [13]	Efficacy [16]
Fc1ccc(-c2cc(-c3ccc(F)c(-c4ncc(F)cc4F)c3)cnn2)cc1	3.8 nM	0.21	7%	20%	5.6 nM	0.02											
Fc1ccc(-c2cc(-c3ccc(F)c(-c4ncc(F)cc4F)c3)cnn2)c(F)c1	1.4 nM	0.42	13%	18%	3.1 nM	0.07							4.6 mg/kg		< 5%		
Fc1cnc(-c2cc(-c3cnnc(-c4ccncc4F)c3)ccc2F)c(F)c1	5.6 nM	0.41	23%		8.2 nM				-7%				15.3 mg/kg	3.5 nM	< 5%		
Fc1cnc(-c2cc(-c3cnnc(-c4ncccc4F)c3)ccc2F)c(F)c1	3.2 nM	0.17	< 5%		1.7 nM				-26%					0.4 nM	< 5%	< 0.2 mg/kg	0.14

Continued, values first:

Ki [1]	Efficacy [2]	metabolised [3]	metabolised [4]	Ki [5]	Efficacy [6]	Efficacy [7]	half-life [8]	Efficacy [9]	Efficacy [10]	clearance [11]	bioavailability [12]	Occ50 [13]	Ki [14]	metabolised [15]	Activity [13]	Efficacy [16]	Compound
7.7 nM	0.58	17%	8%	5.6 nM		0.24	0.8 h	-8%	-3%	91 mL/min/kg	5%	7.2 mg/kg	0.9 nM	8%			Fc1cnccc1-c1cc(-c2ccc(F)c(-c3ncccc3F)c2)cnn1
3 nM	0.39	9%	9%	3.2 nM				-7%				< 0.2 mg/kg	0.8 nM	9%			Fc1ccc(-c2cnnc(-c3c(F)cncc3F)c2)cc1-c1ncccc1F
0.5 nM	0.31	11%	34%	0.9 nM	0.11												Fc1ccccc1-c1cc(-c2ccc(F)c(-c3ncccc3F)c2)cnn1
0.3 nM	0.24	19%	24%	0.4 nM				-5%					0.1 nM	13%			Fc1ccc(-c2cnnc(-c3c(F)cccc3F)c2)cc1-c1ncccc1F
0.7 nM	0.4	22%	31%	1.7 nM		0.2	2.2 h	-20%	-20%	30 mL/min/kg	11%	3 mg/kg		8%			Fc1cnc(-c2cc(-c3cnnc(-c4ccccc4F)c3)ccc2F)c(F)c1
2.4 nM	0.4	3%	2%	1.4 nM				-30%					0.5 nM	5%	0.5 mg/kg		Fc1ccc(-c2cnnc(-c3ncccc3F)c2)cc1-c1ncccc1F

Reference: ChEMBL document CHEMBL1146073, “A pyridazine series of alpha2/alpha3 subtype selective GABA A agonists for the treatment of anxiety” (J Med Chem, 2006)
